Results: ChEMBL document CHEMBL1129784, “Decomposition pathways and in vitro HIV inhibitory effects of isoddA pronucleotides: toward a rational approach for intracellular delivery of nucleoside 5'-monophosphates” (J Med Chem, 1996)
Several values for one entry are separate records, joined by “and”; a condition that tells them apart may be missing. Equal entries are not always repeated.

Legend:
[1] = Selectivity index which is the ratio between CC50 and EC50; assay type: functional
[2] = Half life in CEM cell extracts (25 uM, 37 degree C); assay type: ADME, CCRF-CEM; settings: human
Method in brief: (§1)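 Incubated at 25 µM initial concentration and 37 °C in full CEM cell extract, in RPMI 1640 with 10% heat-inactivated fetal calf serum, or in freshly withdrawn human serum. Aliquots analysed by on-line cleaning HPLC (precolumn deproteinization) with UV at 260 nm. Relative concentrations came from peak areas. Half-lives were derived from kinetic model fits: pseudo-first-order or substrate inhibition.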

[3] = Half life in culture medium (25 uM, 37 degree C); assay type: ADME; method in brief: as §1
[4] = test system: C8166; assay: Ability to reduce 50% viability of C8166 cells acutely infected with HIV-2 strain IIIB; assay type: functional; settings: Homo sapiens, in the assay text read “HIV-2 strain CBL-20” for “HIV-2 strain IIIB”
Method in brief: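 Cytotoxicity in mock-infected cells run in parallel with the antiviral assay: 1 × 10^4 MT-4 or C8166 cells per well with or without various compound concentrations, 4-day incubation at 37 °C, viable cells counted by MTT. CC50 is the dose reducing viability by 50% at day 4. Mean of three independent determinations; variation among duplicates <22%.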

[5] = test system: MT4; assay: Ability to reduce 50% viability of mock-infected MT-4 cells; settings: Homo sapiens
[6] = test system: C8166; assay: Effective dose to achieve 50% protection of C8166 cells acutely infected with HIV-2 strain IIIB; assay type: functional, cell-based; settings: Homo sapiens, in the assay text read “HIV-2 strain CBL-20” for “HIV-2 strain IIIB”
Method in brief: (§2)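 Inhibition of virus-induced cytopathogenicity in acutely infected cells. HIV-1 IIIB in MT-4 cells at 100 CCID50; HIV-2 CBL-20 in C8166 cells at 1000 CCID50. 1 × 10^4 cells per well with various compound concentrations, 4 days at 37 °C, viability by MTT. EC50 is the dose giving 50% protection. Mean of three independent determinations.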

[7] = test system: MT4; assay: Effective dose to achieve 50% protection of MT-4 cells from acutely infected HIV-1 strain IIIB; assay type: functional, cell-based; settings: Homo sapiens; method in brief: as §2

Cc1cn(C2CC(N=[N+]=[N-])C(COP(=O)(OCCSC(=O)C(C)(C)C)OCCSC(=O)C(C)(C)C)O2)c(=O)[nH]c1=O (stereo not given)
SI [1]: 600 and 245 | half-life at 25 µM [2]: 1 h | half-life at 25 µM [3]: 103 h

CC(=O)SCCOP(=O)(OCCSC(C)=O)OCC1OC(n2cc(C)c(=O)[nH]c2=O)CC1N=[N+]=[N-] (stereo not given)
half-life at 25 µM [2]: < 0.1 h | half-life at 25 µM [3]: 9 h

Cc1cn([C@H]2C[C@H](N=[N+]=[N-])[C@@H](CO)O2)c(=O)[nH]c1=O [ZIDOVUDINE]
SI [1]: 30000 and > 83000 | CC50 [4]: > 500000 nM | CC50 [5]: 150000 nM | EC50 [6]: 6 nM | EC50 [7]: 5 nM
